Experiments:
[1] = Antiplatelet activity in rabbit platelet-rich plasma assessed as inhibition of ADP-induced platelet aggregation at 0.1 mM preincubated for 5 mins followed by addition of ADP measured within 5 mins by Borns turbidimetric method; format: functional; details: Oryctolagus cuniculus
Procedure, shortened: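 Rabbit carotid blood was citrated (3.8%, 9:1). PRP was obtained at 500 g for 10 min and PPP at 3000 g for 10 min. PRP was preincubated in duplicate for 5 min at 37 °C with 0.1 mM compound, plus carboxy-PTIO or BSS where indicated. ADP was then added and maximal light transmission recorded within 5 min, within 3 h of blood collection. Inhibition % was calculated versus control. Mean ± SD of three independent experiments.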

[2] = Induction of nitric oxide release in potassium phosphate buffer at pH 7.4 at 0.1 mM after 15 mins by Griess assay; format: physicochemical; details: pH 7.4, 0.25 h, 100 µM
Procedure, shortened: (§1)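 Compound (0.1 mM) in PBS pH 7.4 containing 2% DMSO and 5.0 mM L-cysteine was held at 37 °C for 15–300 min. Samples were taken every 15 min up to 120 min, then every 30 min. Each sample was reacted with Griess reagent for 10 min at 37 °C and absorbance read at 540 nm. Nitrite was quantified from a nitrite standard curve. Means reported; intra-group variation <10%.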

[3] = Antiplatelet activity in rabbit platelet-rich plasma assessed as inhibition of ADP-induced platelet aggregation preincubated for 5 mins followed by addition of ADP measured within 5 mins by Borns turbidimetric method; format: functional; details: Oryctolagus cuniculus
Procedure, shortened: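 Platelet-rich plasma from citrated rabbit carotid blood was preincubated in duplicate at 37 °C for 5 min with compound at 0.1, 0.2, 0.4, 0.8 or 1.6 mM. ADP-induced aggregation was then recorded turbidimetrically, as maximal light transmission within 5 min. Inhibition was calculated versus vehicle control, and IC50 values were derived. Mean ± SD, n = 6, ANOVA/Tukey.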

[4] = Induction of nitric oxide release in potassium phosphate buffer at pH 7.4 at 0.1 mM after 90 mins by Griess assay; format: physicochemical; details: pH 7.4, 1.5 h, 100 µM; procedure, shortened: as §1
[5] = Induction of nitric oxide release in potassium phosphate buffer at pH 7.4 at 0.1 mM after 60 mins by Griess assay; format: physicochemical; details: pH 7.4, 1 h, 100 µM; procedure, shortened: as §1
[6] = Induction of nitric oxide release in potassium phosphate buffer at pH 7.4 at 0.1 mM after 75 mins by Griess assay; format: physicochemical; details: pH 7.4, 1.25 h, 100 µM; procedure, shortened: as §1
[7] = Induction of nitric oxide release in potassium phosphate buffer at pH 7.4 at 0.1 mM after 300 mins by Griess assay; format: physicochemical; details: pH 7.4, 5 h, 100 µM; procedure, shortened: as §1
[8] = Induction of nitric oxide release in potassium phosphate buffer at pH 7.4 at 0.1 mM after 45 mins by Griess assay; format: physicochemical; details: pH 7.4, 0.75 h, 100 µM; procedure, shortened: as §1
Liver [9] = assay: Induction of hydrogen sulfide release in rat liver homogenate at 100 uM after 30 mins by microplate reader method (reference value: 1.03 to 1.21%); format: functional, tissue-based
Procedure, shortened: (§2)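 Compound was incubated at 37 °C for 0–90 min with fresh rat liver homogenate. The reaction was stopped with 1% zinc acetate and 10% trichloroacetic acid. N,N-dimethyl-p-phenylenediamine sulfate in 7.2 M HCl and FeCl3 in 1.2 M HCl were added, and absorbance was read at 670 nm after 10 min. Values were calculated against an NaHS standard curve as cumulative % conversion to H2S, n = 6.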

[10] = Induction of nitric oxide release in potassium phosphate buffer at pH 7.4 at 0.1 mM after 180 mins by Griess assay; format: physicochemical; details: pH 7.4, 3 h, 100 µM; procedure, shortened: as §1
[11] = Induction of nitric oxide release in potassium phosphate buffer at pH 7.4 at 0.1 mM after 30 mins by Griess assay; format: physicochemical; details: pH 7.4, 0.5 h, 100 µM; procedure, shortened: as §1
[12] = Induction of nitric oxide release in potassium phosphate buffer at pH 7.4 at 0.1 mM after 105 mins by Griess assay; format: physicochemical; details: pH 7.4, 1.75 h, 100 µM; procedure, shortened: as §1
[13] = Induction of nitric oxide release in potassium phosphate buffer at pH 7.4 at 0.1 mM after 120 mins by Griess assay; format: physicochemical; details: pH 7.4, 2 h, 100 µM; procedure, shortened: as §1
Liver [14] = assay: Induction of hydrogen sulfide release in rat liver homogenate at 100 uM after 15 mins by microplate reader method (reference value: 1.03 to 1.21%); format: functional, tissue-based; procedure, shortened: as §2
Liver [15] = assay: Induction of hydrogen sulfide release in rat liver homogenate at 100 uM after 60 mins by microplate reader method (reference value: 1.03 to 1.21%); format: functional, tissue-based; procedure, shortened: as §2
[16] = Induction of nitric oxide release in potassium phosphate buffer at pH 7.4 at 0.1 mM after 150 mins by Griess assay; format: physicochemical; details: pH 7.4, 2.5 h, 100 µM; procedure, shortened: as §1
[17] = Induction of nitric oxide release in potassium phosphate buffer at pH 7.4 at 0.1 mM after 240 mins by Griess assay; format: physicochemical; details: pH 7.4, 4 h, 100 µM; procedure, shortened: as §1
Liver [18] = assay: Induction of hydrogen sulfide release in rat liver homogenate at 100 uM after 90 mins by microplate reader method (reference value: 1.03 to 1.21%); format: functional, tissue-based; procedure, shortened: as §2

S=c1cc(-c2ccc(OCCCCCN3CCNCC3)cc2)ss1
inhibition at 100 µM [1]: 16.8%

CCCCC(OC(=O)CN1CCN(CCCCCCOc2ccc(-c3cc(=S)ss3)cc2)CC1)c1ccccc1C(=O)Oc1ccc(/C=C/C(=O)OCCCCO[N+](=O)[O-])cc1OC (racemic)
Activity [2]: 1.45 µM
IC50 [3]: 390 µM
inhibition at 100 µM [1]: 19.7%
Activity [4]: 4.8 µM
Activity [5]: 4 µM
Activity [6]: 4.4 µM
Activity [7]: 5.56 µM
Activity [8]: 3.09 µM
Activity (Liver [9]): 1.05%
Activity [10]: 5.48 µM
Activity [11]: 2 µM
Activity [12]: 5.1 µM
Activity [13]: 5.3 µM
Activity (Liver [14]): 0.95%
Activity (Liver [15]): 1.81%
Activity [16]: 5.46 µM
Activity [17]: 5.51 µM
Activity (Liver [18]): 1.82%

CCCCC(OC(=O)CCl)c1ccccc1C(=O)Oc1ccc(/C=C/C(=O)OCCO[N+](=O)[O-])cc1OC (racemic)
inhibition at 100 µM [1]: 18%

CCCCC(OC(=O)CN1CCN(CCOc2ccc(-c3cc(=S)ss3)cc2)CC1)c1ccccc1C(=O)Oc1ccc(/C=C/C(=O)OCCCCCCO[N+](=O)[O-])cc1OC (racemic)
Activity [2]: 2.37 µM
IC50 [3]: 210 µM
inhibition at 100 µM [1]: 19.7%
Activity [4]: 8.14 µM
Activity [5]: 6.58 µM
Activity [6]: 7.84 µM
Activity [7]: 9.57 µM
Activity [8]: 5.98 µM
Activity (Liver [9]): 2.83%
Activity [10]: 9.29 µM
Activity [11]: 4.21 µM
Activity [12]: 8.64 µM
Activity [13]: 8.76 µM
Activity (Liver [14]): 2.62%
Activity (Liver [15]): 3.74%
Activity [16]: 9.25 µM
Activity [17]: 9.44 µM
Activity (Liver [18]): 3.82%

CCCCC(OC(=O)CN1CCN(CCOc2ccc(-c3cc(=S)ss3)cc2)CC1)c1ccccc1C(=O)Oc1ccc(/C=C/C(=O)OCCO[N+](=O)[O-])cc1OC (racemic)
inhibition at 100 µM [1]: 19.7%

CCCCC(OC(=O)CN1CCN(CCCCCOc2ccc(-c3cc(=S)ss3)cc2)CC1)c1ccccc1C(=O)Oc1ccc(/C=C/C(=O)OCCCCCCO[N+](=O)[O-])cc1OC (racemic)
inhibition at 100 µM [1]: 19.7%

CCCCC(OC(=O)CN1CCN(CCCOc2ccc(-c3cc(=S)ss3)cc2)CC1)c1ccccc1C(=O)Oc1ccc(/C=C/C(=O)OCCO[N+](=O)[O-])cc1OC (racemic)
inhibition at 100 µM [1]: 19.7%

CCCCC(OC(=O)CN1CCN(CCCCCCOc2ccc(-c3cc(=S)ss3)cc2)CC1)c1ccccc1C(=O)Oc1ccc(/C=C/C(=O)OCCO[N+](=O)[O-])cc1OC (racemic)
Activity [2]: 1.96 µM
IC50 [3]: 430 µM
inhibition at 100 µM [1]: 19.7%
Activity [4]: 5.97 µM
Activity [5]: 4.98 µM
Activity [6]: 5.53 µM
Activity [7]: 7.51 µM
Activity [8]: 4.13 µM
Activity (Liver [9]): 1.73%
Activity [10]: 7.47 µM
Activity [11]: 3.17 µM
Activity [12]: 6.41 µM
Activity [13]: 6.88 µM
Activity (Liver [14]): 1.6%
Activity (Liver [15]): 2.39%
Activity [16]: 7.28 µM
Activity [17]: 7.51 µM
Activity (Liver [18]): 2.41%

CCCCC(OC(=O)CN1CCN(CCCCOc2ccc(-c3cc(=S)ss3)cc2)CC1)c1ccccc1C(=O)Oc1ccc(/C=C/C(=O)OCCCCCCO[N+](=O)[O-])cc1OC (racemic)
Activity [2]: 1.17 µM
IC50 [3]: 320 µM
inhibition at 100 µM [1]: 19.7%
Activity [4]: 4.68 µM
Activity [5]: 4 µM
Activity [6]: 4.36 µM
Activity [7]: 5.38 µM
Activity [8]: 3.26 µM
Activity (Liver [9]): 0.92%
Activity [10]: 5.31 µM
Activity [11]: 2.24 µM
Activity [12]: 4.98 µM
Activity [13]: 5.09 µM
Activity (Liver [14]): 0.75%
Activity (Liver [15]): 1.33%
Activity [16]: 5.3 µM
Activity [17]: 5.33 µM
Activity (Liver [18]): 1.35%

CCCCC(OC(=O)CN1CCN(CCCCCCOc2ccc(-c3cc(=S)ss3)cc2)CC1)c1ccccc1C(=O)Oc1ccc(/C=C/C(=O)OCCCCCCO[N+](=O)[O-])cc1OC (racemic)
Activity [2]: 3.01 µM
IC50 [3]: 190 µM
inhibition at 100 µM [1]: 19.7%
Activity [4]: 9.11 µM
Activity [5]: 7.88 µM
Activity [6]: 8.28 µM
Activity [7]: 10.22 µM
Activity [8]: 6.09 µM
Activity (Liver [9]): 2.83%
Activity [10]: 10.14 µM
Activity [11]: 5.45 µM
Activity [12]: 9.58 µM
Activity [13]: 10.01 µM
Activity (Liver [14]): 2.53%
Activity (Liver [15]): 3.3%
Activity [16]: 10.12 µM
Activity [17]: 10.18 µM
Activity (Liver [18]): 3.32%

CCCCC(OC(=O)CN1CCN(CCOc2ccc(-c3cc(=S)ss3)cc2)CC1)c1ccccc1C(=O)Oc1ccc(/C=C/C(=O)OCCCCO[N+](=O)[O-])cc1OC (racemic)
inhibition at 100 µM [1]: 19.7%

CCCCC(OC(=O)CN1CCN(CCCCCOc2ccc(-c3cc(=S)ss3)cc2)CC1)c1ccccc1C(=O)Oc1ccc(/C=C/C(=O)OCCCCO[N+](=O)[O-])cc1OC (racemic)
inhibition at 100 µM [1]: 19.7%

CCCCC(OC(=O)CN1CCN(CCCCOc2ccc(-c3cc(=S)ss3)cc2)CC1)c1ccccc1C(=O)Oc1ccc(/C=C/C(=O)OCCCCO[N+](=O)[O-])cc1OC (racemic)
Activity [2]: 2.1 µM
IC50 [3]: 360 µM
inhibition at 100 µM [1]: 19.7%
Activity [4]: 7.45 µM
Activity [5]: 6.13 µM
Activity [6]: 7.04 µM
Activity [7]: 8.37 µM
Activity [8]: 4.58 µM
Activity (Liver [9]): 1.85%
Activity [10]: 8.34 µM
Activity [11]: 3.86 µM
Activity [12]: 8.3 µM
Activity [13]: 8.37 µM
Activity (Liver [14]): 1.74%
Activity (Liver [15]): 2.71%
Activity [16]: 8.32 µM
Activity [17]: 8.25 µM
Activity (Liver [18]): 2.72%

CCCCC(OC(=O)CN1CCN(CCCCCOc2ccccc2)CC1)c1ccccc1C(=O)Oc1ccc(/C=C/C(=O)OCCO[N+](=O)[O-])cc1OC (racemic)
inhibition at 100 µM [1]: 19.8%

CCCCC(OC(=O)CN1CCN(CCCOc2ccc(-c3cc(=S)ss3)cc2)CC1)c1ccccc1C(=O)Oc1ccc(/C=C/C(=O)OCCCCO[N+](=O)[O-])cc1OC (racemic)
Activity [2]: 0.91 µM
IC50 [3]: 430 µM
inhibition at 100 µM [1]: 19.7%
Activity [4]: 2.56 µM
Activity [5]: 2.22 µM
Activity [6]: 2.36 µM
Activity [7]: 3.32 µM
Activity [8]: 1.89 µM
Activity (Liver [9]): 0.83%
Activity [10]: 3.23 µM
Activity [11]: 1.27 µM
Activity [12]: 2.98 µM
Activity [13]: 3.18 µM
Activity (Liver [14]): 0.65%
Activity (Liver [15]): 1.21%
Activity [16]: 3.25 µM
Activity [17]: 3.32 µM
Activity (Liver [18]): 1.23%

CCCCC(OC(=O)CN1CCN(CCCCCOc2ccc(-c3cc(=S)ss3)cc2)CC1)c1ccccc1C(=O)Oc1ccc(/C=C/C(=O)OC)cc1OC (racemic)
inhibition at 100 µM [1]: 27.8%

CCCCC(OC(=O)CN1CCN(CCCOc2ccc(-c3cc(=S)ss3)cc2)CC1)c1ccccc1C(=O)Oc1ccc(/C=C/C(=O)OCCCCCCO[N+](=O)[O-])cc1OC (racemic)
inhibition at 100 µM [1]: 19.7%

CCCCC(OC(=O)CN1CCN(CCCCOc2ccc(-c3cc(=S)ss3)cc2)CC1)c1ccccc1C(=O)Oc1ccc(/C=C/C(=O)OCCO[N+](=O)[O-])cc1OC (racemic)
inhibition at 100 µM [1]: 19.7%

— ChEMBL document CHEMBL3792374, “Discovery of a ring-opened derivative of 3-n-butylphthalide bearing NO/H2S-donating moieties as a potential anti-ischemic stroke agent” (Eur J Med Chem, 2016)
